Converted amounts (≈) assume the structure as drawn.
How the values were obtained:
[1] = target: RAF proto-oncogene serine/threonine-protein kinase (Homo sapiens, UniProt P04049); assay: Inhibitory activity against human Raf-1 kinase
How it was run: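 EE-tagged c-Raf and Mek made in baculovirus-infected Sf-9 cells, immuno-affinity purified. Raf (4 μg/mL) with Mek substrate (20 μg/mL) in 200 mM Tris pH 8.2, 100 mM NaCl, 20 mM 2-mercaptoethanol; compound added before starting with 10 μM γ-[³³P]ATP stock. 32 °C, 25 min; phosphocellulose filter capture, scintillation count.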

[2] = Solubility at pH 2.7; assay type: physicochemical; settings: buffer
[3] = Solubility at pH 7.2; assay type: physicochemical; settings: buffer
How it was run: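 Aqueous solubility determined in 0.5× PBS at pH 7.2; reported in µg/mL.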

RAF proto-oncogene serine/threonine-protein kinase, sequence (P04049 whole entry): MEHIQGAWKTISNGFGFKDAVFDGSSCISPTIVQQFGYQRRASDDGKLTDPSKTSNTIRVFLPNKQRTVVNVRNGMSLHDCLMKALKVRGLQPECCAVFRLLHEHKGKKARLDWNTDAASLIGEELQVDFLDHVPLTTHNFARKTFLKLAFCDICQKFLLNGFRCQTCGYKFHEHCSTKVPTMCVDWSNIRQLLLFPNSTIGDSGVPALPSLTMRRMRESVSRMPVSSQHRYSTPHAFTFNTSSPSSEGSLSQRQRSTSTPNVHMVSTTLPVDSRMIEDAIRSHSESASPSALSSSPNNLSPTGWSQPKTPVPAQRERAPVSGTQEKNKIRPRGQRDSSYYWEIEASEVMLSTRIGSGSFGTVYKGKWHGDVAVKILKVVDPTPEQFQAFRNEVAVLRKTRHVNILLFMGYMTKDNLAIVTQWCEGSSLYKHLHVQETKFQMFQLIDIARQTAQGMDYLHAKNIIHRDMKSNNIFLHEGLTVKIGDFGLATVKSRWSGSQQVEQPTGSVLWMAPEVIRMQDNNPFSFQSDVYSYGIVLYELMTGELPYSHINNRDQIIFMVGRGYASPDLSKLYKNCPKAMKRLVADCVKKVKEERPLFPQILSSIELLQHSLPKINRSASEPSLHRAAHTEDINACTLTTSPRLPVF

IC50 [1] | solubility [2] | solubility [3] | SMILES
0.05 µM | – | – | CNC(=O)c1cncc(Oc2ccc(NC(=O)Nc3ccc(Cl)c(C(F)(F)F)c3)cc2)c1
0.41 µM | – | – | COc1ccc(C(F)(F)F)cc1NC(=O)Nc1ccc(Oc2cccc(C(=O)Nc3ccc(N(C)C)cc3)c2)cc1
0.46 µM | – | – | CC(C)(C)c1cc(NC(=O)Nc2ccc(Oc3cccc(C(=O)NCc4ccccc4)c3)cc2)no1
0.06 µM | 39 µg/mL (≈ 64.1 µM) | ≤ 5 µg/mL | O=C(Nc1ccc(Oc2ccnc(C(=O)NCCN3CCOCC3)c2)cc1)Nc1ccc(Br)c(C(F)(F)F)c1
2.3 µM | – | – | CC(C)NC(=O)c1cc(Oc2ccc(NC(=O)Nc3ccc(Cl)c(C(F)(F)F)c3)cc2)ccn1
0.053 µM | – | – | CNC(=O)c1cc(Oc2ccc(NC(=O)Nc3cc(C(F)(F)F)ccc3OC)cc2)ccn1
0.13 µM | – | – | CNC(=O)c1cccc(Oc2ccc(NC(=O)Nc3cc(C(F)(F)F)ccc3OC)cc2)c1
0.13 µM | – | – | CNC(=O)c1cccc(Oc2ccc(NC(=O)Nc3ccc(Cl)c(C(F)(F)F)c3)cc2)c1
0.14 µM | 36 µg/mL (≈ 63.8 µM) | ≤ 5 µg/mL | O=C(Nc1ccc(Oc2cncc(C(=O)NCCN3CCOCC3)c2)cc1)Nc1ccc(Cl)c(C(F)(F)F)c1
0.15 µM | – | – | COc1ccc(NC(=O)c2cccc(Oc3ccc(NC(=O)Nc4cc(C(F)(F)F)ccc4OC)cc3)c2)cn1
0.46 µM | – | – | CCNC(=O)c1cc(Oc2ccc(NC(=O)Nc3cc(C(F)(F)F)ccc3OC)cc2)ccn1
0.044 µM | – | – | O=C(Nc1ccc(Oc2cccc(C(=O)Nc3cccnc3)c2)cc1)Nc1ccc(Cl)c(C(F)(F)F)c1
0.17 µM | – | – | CN(C)C(=O)c1cc(Oc2ccc(NC(=O)Nc3ccc(Br)c(C(F)(F)F)c3)cc2)ccn1
0.13 µM | – | – | CCNC(=O)c1cccc(Oc2ccc(NC(=O)Nc3cc(C(C)(C)C)on3)cc2)c1
0.3 µM | – | – | CN(C)C(=O)c1cc(Oc2ccc(NC(=O)Nc3ccc(Cl)c(C(F)(F)F)c3)cc2)ccn1
0.07 µM | – | – | O=C(Nc1ccc(Oc2cccc(C(=O)NCCN3CCOCC3)c2)cc1)Nc1ccc(Cl)c(C(F)(F)F)c1
0.16 µM | – | – | O=C(Nc1ccc(Oc2cccc(C(=O)NCCNc3ccccc3)c2)cc1)Nc1ccc(Cl)c(C(F)(F)F)c1
0.073 µM | 141 µg/mL (≈ 250 µM) | ≤ 5 µg/mL | O=C(Nc1ccc(Oc2ccnc(C(=O)NCCN3CCOCC3)c2)cc1)Nc1ccc(Cl)c(C(F)(F)F)c1
0.33 µM | – | – | COc1ccc(C(F)(F)F)cc1NC(=O)Nc1ccc(Oc2ccnc(C(=O)N(C)C)c2)cc1
0.21 µM | – | – | COc1ccc(C(F)(F)F)cc1NC(=O)Nc1ccc(Oc2cccc(C(=O)Nc3ccc(N4CCOCC4)cc3)c2)cc1
0.12 µM | – | – | CNC(=O)c1cccc(Oc2ccc(NC(=O)Nc3cc(C(C)(C)C)on3)cc2)c1

IC50 [1] | solubility [2] | solubility [3] | SMILES
0.23 µM | – | – | CC(C)(C)c1cc(NC(=O)Nc2ccc(Oc3ccncc3)cc2)no1
0.13 µM | – | – | COc1ccncc1NC(=O)c1cccc(Oc2ccc(NC(=O)Nc3ccc(Cl)c(C(F)(F)F)c3)cc2)c1
0.068 µM | – | – | CC(C)(C)c1cc(NC(=O)Nc2ccc(Oc3cccc(C(=O)Nc4cccnc4)c3)cc2)no1
0.082 µM | – | – | O=C(Nc1ccc(Oc2cccc(C(=O)NCCN3CCCCC3)c2)cc1)Nc1ccc(Cl)c(C(F)(F)F)c1
0.1 µM | 129 µg/mL (≈ 249 µM) | 41 µg/mL (≈ 79.2 µM) | COc1ccc(C(F)(F)F)cc1NC(=O)Nc1ccc(Oc2cncc(C(=O)NCCN(C)C)c2)cc1
0.027 µM | – | – | CCNC(=O)c1cc(Oc2ccc(NC(=O)Nc3ccc(Br)c(C(F)(F)F)c3)cc2)ccn1
0.37 µM | – | – | CC(C)(C)c1cc(NC(=O)Nc2ccc(Oc3cccc(C(=O)Nc4ccccc4)c3)cc2)no1
0.026 µM | – | – | CCNC(=O)c1cc(Oc2ccc(NC(=O)Nc3ccc(Cl)c(C(F)(F)F)c3)cc2)ccn1
0.5 µM | – | – | COc1ccc(C(F)(F)F)cc1NC(=O)Nc1ccc(Oc2ccnc(C(=O)NCC(C)C)c2)cc1
0.006 µM | – | – | CNC(=O)c1cc(Oc2ccc(NC(=O)Nc3ccc(Br)c(C(F)(F)F)c3)cc2)ccn1
0.063 µM | – | – | COc1ccc(C(F)(F)F)cc1NC(=O)Nc1ccc(Oc2cncc(C(=O)NCCN3CCOCC3)c2)cc1
0.11 µM | – | – | COCCNC(=O)c1cccc(Oc2ccc(NC(=O)Nc3ccc(Cl)c(C(F)(F)F)c3)cc2)c1
0.061 µM | ≤ 4 µg/mL | ≤ 4 µg/mL | CNC(=O)c1cncc(Oc2ccc(NC(=O)Nc3cc(C(F)(F)F)ccc3OC)cc2)c1
0.14 µM | – | – | CCCNC(=O)c1cccc(Oc2ccc(NC(=O)Nc3cc(C(C)(C)C)on3)cc2)c1
0.038 µM | – | – | CNC(=O)c1cc(Oc2ccc(NC(=O)Nc3cc(C(C)(C)C)on3)cc2)ccn1
0.1 µM | – | – | COc1ccc(C(F)(F)F)cc1NC(=O)Nc1ccc(Oc2cccc(C(=O)Nc3cccnc3)c2)cc1
0.16 µM | – | – | O=C(Nc1ccc(Oc2cccc(C(=O)Nc3ccc(N4CCOCC4)cc3)c2)cc1)Nc1ccc(Cl)c(C(F)(F)F)c1
0.27 µM | – | – | CCC1CCCN1CNC(=O)c1cccc(Oc2ccc(NC(=O)Nc3ccc(Cl)c(C(F)(F)F)c3)cc2)c1 (configuration not stated)
5.8 µM | – | – | CN(C)C(=O)c1cccc(Oc2ccc(NC(=O)Nc3cc(C(C)(C)C)on3)cc2)c1
0.23 µM | – | – | CN(C)c1ccc(NC(=O)c2cccc(Oc3ccc(NC(=O)Nc4ccc(Cl)c(C(F)(F)F)c4)cc3)c2)cc1
1.1 µM | – | – | CC(C)(C)c1cc(NC(=O)Nc2ccc(Oc3ccccc3)cc2)no1
